The source made the active and inactive calls. The calls are words filed in the database; no cut-off is given here.
Experiments:
[1] = system: BT-549; assay: Effect of human RSK3-overexpressing BT-549 cells assessed as suppression of tumour sphere formation at 1 uM by Tumour sphere assay; format: functional, cell-based
[2] = system: MDA-MB-231; assay: Induction of apoptosis in human MDA-MB-231 cells assessed as caspase-3 cleavage in the presence of osimertinib at 1 uM by Western blotting analysis; format: functional, cell-based
[3] = system: HEK-293T; assay: Effect on human HEK293T cells transfected with BRD4 assessed as decrease in luciferase activity at 1 uM for 6 hrs by Luciferase reporter assay; format: functional, cell-based
[4] = system: BT-549; assay: Effect on human BRD4-knockdown BT-549 cells assessed as miR-548d-3p expression at 1 uM by real-time PCR analysis; format: functional, cell-based
[5] = system: MDA-MB-231; assay: Antiproliferative activity in human JunD-overexpressing MDA-MB-231 cells assessed as cell growth in the presence of osimertinib at 1 uM by CCK-8 assay; format: functional, cell-based
Method in brief: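 Vector control, RSK3- or JunD-overexpressing cells seeded 3000/well, adhered overnight, then treated with JQ1 alone or combined with kinase inhibitors for 48 h; growth by CCK-8, normalized to DMSO control; triplicates, mean ± SD.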

[6] = system: MDA-MB-231; assay: Effect on human RPS6KA2 knockdown MDA-MB-231 cells assessed as RSK3 protein expression at 1 uM for 24 hrs by Western blot analysis; format: functional, cell-based
[7] = system: MDA-MB-231; assay: Cytotoxicity in human RSK3-overexpressing MDA-MB-231 cells assessed as cell viability at 1 uM for 48 hrs by CellTiter-Glo luminescent cell viability assay; format: functional, cell-based
Method in brief: (§1)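 CellTiter-Glo viability: stable overexpressing or shRNA clones (puromycin 1.0 μg/ml selection) seeded 3000 cells/well, adhered overnight, then exposed to 1 μM for 48 h. Luminescence is background-subtracted and normalised to DMSO-treated control. Triplicates, mean ± SD, one-way ANOVA. MDA-MB-231 cells are kept in DMEM and BT549 in RPMI-1640, each with 10% FBS.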

[8] = system: BT-549; assay: Induction of apoptosis in human BT-549 cells at 1 uM by FACS assay; format: functional, cell-based
Method in brief: (§2)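 Stable clones (vector, RSK3-overexpressing or RPS6KA2-knockdown) treated ± JQ1 1 μM. Cells washed twice in PBS, resuspended at 1 × 10^6 cells/ml in binding buffer, stained with Annexin V-FITC and propidium iodide for 10 min at room temperature in the dark, then read by flow cytometry. Three independent experiments; one-way ANOVA.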

[9] = system: MDA-MB-231; assay: Antiproliferative activity in human MDA-MB-231 cells assessed as cell growth in the presence of AZ5104 at 1 uM by CellTiter-Glo luminescent cell viability assay; format: functional, cell-based
Method in brief: (§3)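 BLBC cells seeded at 3000/well, adhered overnight, then exposed to JQ1 (1 μM) with or without an EGFR inhibitor (1 μM) for 48 h; control and RPS6KA2-shRNA clones tested. Viability by CellTiter-Glo luminescence, background-subtracted and normalized to DMSO-treated control; triplicates, mean ± SD, one-way ANOVA against JQ1 alone.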

[10] = system: BT-549; assay: Effect on human RPS6KA2-knockdown BT-549 cells assessed as RSK3 protein expression at 1 uM by Western blot analysis; format: functional, cell-based
[11] = system: BT-549; assay: Effect on human BT-549 cells assessed as RPS6KA2 mRNA expression in the presence of miR-548d-3p at 1 uM by RT-PCR analysis; format: functional, cell-based
[12] = system: BT-549; assay: Antiproliferative activity in human BT-549 cells assessed as inhibition of cell growth at 1 uM by CCK-8 assay; format: functional, cell-based
[13] = system: BT-549; assay: Cytotoxicity in human RSK3-overexpressing BT-549 cells assessed as cell viability at 1 uM for 48 hrs by CellTiter-Glo luminescent cell viability assay; format: functional, cell-based; method in brief: as §1
[14] = system: MDA-MB-231; assay: Antiproliferative activity in human MDA-MB-231 cells assessed as cell growth in the presence of EAI045 at 1 uM by CellTiter-Glo luminescent cell viability assay; format: functional, cell-based; method in brief: as §3
[15] = system: MDA-MB-231; assay: Induction of apoptosis in human MDA-MB-231 cells in the presence of osimertinib at 1 uM by flow cytometry analysis; format: functional, cell-based
Method in brief: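 Cells given JQ1 and/or osimertinib, then stained with Annexin V-FITC plus propidium iodide (10 min, room temperature, dark; 1 × 10^6 cells/ml in binding buffer after two PBS washes) and analysed by flow cytometry; one-way ANOVA.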

[16] = system: BT-549; assay: Antiproliferative activity in human BT-549 cells assessed as cell growth in the presence of AZ5104 at 1 uM by CellTiter-Glo luminescent cell viability assay; format: functional, cell-based; method in brief: as §3
[17] = system: MDA-MB-231; assay: Effect on human MDA-MB-231 cells assessed as miR-548d-5p expression at 1 uM by real-time PCR analysis; format: functional, cell-based
[18] = system: MDA-MB-231; assay: Induction of apoptosis in human MDA-MB-231 cells over expressing RSK3 assessed as viable cells at 1 uM by Annexin V-FITC flow cytometric analysis (reference value: 91.18%); format: functional; conditions: read-out: Activity; method in brief: as §2
[19] = system: MDA-MB-231; assay: Antiproliferative activity in human RPS6KA2-knockdown MDA-MB-231 cells assessed as inhibited cell growth at 1 uM for 48 hrs by CCK-8 assay; format: functional, cell-based
[20] = system: MDA-MB-231; assay: Effect on human RPS6KA2-knockdown MDA-MB-231 cells assessed as inhibition tumor sphere formation at 1 uM by Tumor sphere assay; format: functional, cell-based
[21] = system: MDA-MB-231; assay: Antitumor activity against human MDA-MB-231 cells xenografted in BALB/c nude mouse model assessed as reduction of tumor size in the presence of osimertinib at 35 mg/kg/day, sc administered every 2 days for 30 days; format: functional, organism-based; conditions: time 30.0 day
Method in brief: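 MDA-MB-231 xenografts used 1 × 10^6 cells injected subcutaneously into female BALB/c nude mice (4–6 weeks). Animals were split into four groups (n = 7) at ~100 mm3: vehicle, osimertinib 10 mg/kg, 35 mg/kg agent, or the combination, each given every 2 days. Volume was measured by calliper as length × width²/2; tumours were weighed at end.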

[22] = system: MDA-MB-231; assay: Antiproliferative activity in human FOXD3-knockdown MDA-MB-231 cells assessed as cell growth at 1 uM by CCK-8 assay; format: functional, cell-based
[23] = system: MDA-MB-231; assay: Effect on human MDA-MB-231 cells assessed as JunD protein expression in the presence of miR-548d-3p at 1 uM by Western blot analysis; format: functional, cell-based
[24] = system: MDA-MB-231; assay: Induction of apoptosis in human MDA-MB-231 cells expressing vector control assessed as necrotic cells at 1 uM by Annexin V-FITC flow cytometric analysis (reference value: 1.67%); format: functional; method in brief: as §2
[25] = system: MDA-MB-231; assay: Effect on human BRD4-knockdown MDA-MB-231 assessed as decreased luciferase activity at 1 uM for 6 hrs by Luciferase reporter assay; format: functional, cell-based
[26] = system: MDA-MB-231; assay: Antiproliferative activity in human JUND-overexpressing MDA-MB-231 cells assessed as cell viability at 1 uM by CellTiter-Glo luminescent cell viability assay; format: functional, cell-based
Method in brief: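 Stable JUND-knockdown (shRNA, puromycin 1.0 μg/ml selection) or JUND-overexpressing clones and vector controls, seeded 3000 cells/well and adhered overnight, then given DMSO or JQ1 (1 μM) for 48 h. Read-out CellTiter-Glo luminescence normalized to DMSO control; triplicates, mean ± SD, one-way ANOVA.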

[27] = system: MCF7; assay: Antiproliferative activity in human FOXD3-overexpressing MCF7 cells assessed as cell growth at 1 uM by CCK-8 assay; format: functional, cell-based

Cc1sc2c(c1C)C(c1ccc(Cl)cc1)=N[C@@H](CC(=O)OC(C)(C)C)c1nnc(C)n1-2
Activity [1]: Active
Activity [2]: Active
Activity [3]: Active
Activity [4]: Active
Activity [5]: Active
Activity [6]: Active
Activity [7]: Active
Activity [8]: Active
Activity [9]: Active
Activity [10]: Active
Activity [11]: Active
Activity [12]: Active
Activity [13]: Active
Activity [14]: Active
Activity [15]: Active
Activity [16]: Active
Activity [17]: Active
viability at 1 µM [18]: 88.3%
Activity [19]: Active
Activity [20]: Active
Activity [21]: Active
Activity [22]: Active
Activity [23]: Active
Activity [24]: 1.54%
Activity [25]: Active
Activity [26]: Active
Activity [27]: Active

Source: ChEMBL document CHEMBL5674889, “Enhanced JunD/RSK3 signalling due to loss of BRD4/FOXD3/miR-548d-3p axis determines BET inhibition resistance” (2020)
